Test results reported in ChEMBL document CHEMBL4229333, “Effects of rigidity on the selectivity of protein kinase inhibitors” (Eur J Med Chem, 2018).

Key:
[1] = molecular target: Tyrosine-protein kinase BTK (Homo sapiens) (UniProt Q06187); assay: Inhibition of BTK (unknown origin) at 1 uM by mobility shift microfluidics platform based assay relative to control
[2] = molecular target: Calcium/calmodulin-dependent protein kinase type IV (Homo sapiens) (UniProt Q16566); assay: Inhibition of CAMK4 (unknown origin) at 1 uM by mobility shift microfluidics platform based assay relative to control
[3] = molecular target: RAF proto-oncogene serine/threonine-protein kinase (Homo sapiens) (UniProt P04049); assay: Inhibition of CRAF (unknown origin) at 1 uM by mobility shift microfluidics platform based assay relative to control
[4] = molecular target: Ephrin type-A receptor 8 (Homo sapiens) (UniProt P29322); assay: Inhibition of EPH-A8 (unknown origin) at 1 uM by mobility shift microfluidics platform based assay relative to control
[5] = molecular target: Tyrosine-protein kinase Fer (Homo sapiens) (UniProt P16591); assay: Inhibition of FER (unknown origin) at 1 uM by mobility shift microfluidics platform based assay relative to control
Sequence of Tyrosine-protein kinase Fer (Homo sapiens) (P16591 whole entry, looked up): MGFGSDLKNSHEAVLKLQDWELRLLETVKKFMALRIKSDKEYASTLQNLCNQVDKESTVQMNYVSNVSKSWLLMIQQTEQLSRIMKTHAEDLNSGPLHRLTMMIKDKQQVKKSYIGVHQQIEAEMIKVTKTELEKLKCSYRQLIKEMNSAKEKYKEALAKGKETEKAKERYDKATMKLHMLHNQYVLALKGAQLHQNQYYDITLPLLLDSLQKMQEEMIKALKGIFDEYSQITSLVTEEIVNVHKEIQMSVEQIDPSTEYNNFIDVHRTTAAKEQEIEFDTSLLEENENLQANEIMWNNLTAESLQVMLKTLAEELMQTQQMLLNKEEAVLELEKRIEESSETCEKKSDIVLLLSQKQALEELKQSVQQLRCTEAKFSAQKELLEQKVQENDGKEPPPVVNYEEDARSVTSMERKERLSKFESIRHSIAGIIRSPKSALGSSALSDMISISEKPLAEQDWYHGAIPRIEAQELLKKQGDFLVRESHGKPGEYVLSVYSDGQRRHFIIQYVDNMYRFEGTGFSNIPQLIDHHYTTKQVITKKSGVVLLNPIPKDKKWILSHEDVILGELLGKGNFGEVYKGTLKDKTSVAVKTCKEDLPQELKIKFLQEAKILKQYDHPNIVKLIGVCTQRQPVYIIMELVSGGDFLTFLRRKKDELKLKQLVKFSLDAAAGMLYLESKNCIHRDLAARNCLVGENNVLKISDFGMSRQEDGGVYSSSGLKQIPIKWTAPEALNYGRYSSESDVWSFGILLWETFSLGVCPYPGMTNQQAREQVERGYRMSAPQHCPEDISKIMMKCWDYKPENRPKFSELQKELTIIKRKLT

[6] = molecular target: Fibroblast growth factor receptor 1 (Homo sapiens) (UniProt P11362); assay: Inhibition of FGFR1 (unknown origin) at 1 uM by mobility shift microfluidics platform based assay relative to control
[7] = molecular target: Fibroblast growth factor receptor 3 (Homo sapiens) (UniProt P22607); assay: Inhibition of FGFR3 (unknown origin) at 1 uM by mobility shift microfluidics platform based assay relative to control
[8] = molecular target: Macrophage colony-stimulating factor 1 receptor (Homo sapiens) (UniProt P07333); assay: Inhibition of FMS (unknown origin) at 1 uM by mobility shift microfluidics platform based assay relative to control
Sequence of Macrophage colony-stimulating factor 1 receptor (Homo sapiens) (P07333 whole entry): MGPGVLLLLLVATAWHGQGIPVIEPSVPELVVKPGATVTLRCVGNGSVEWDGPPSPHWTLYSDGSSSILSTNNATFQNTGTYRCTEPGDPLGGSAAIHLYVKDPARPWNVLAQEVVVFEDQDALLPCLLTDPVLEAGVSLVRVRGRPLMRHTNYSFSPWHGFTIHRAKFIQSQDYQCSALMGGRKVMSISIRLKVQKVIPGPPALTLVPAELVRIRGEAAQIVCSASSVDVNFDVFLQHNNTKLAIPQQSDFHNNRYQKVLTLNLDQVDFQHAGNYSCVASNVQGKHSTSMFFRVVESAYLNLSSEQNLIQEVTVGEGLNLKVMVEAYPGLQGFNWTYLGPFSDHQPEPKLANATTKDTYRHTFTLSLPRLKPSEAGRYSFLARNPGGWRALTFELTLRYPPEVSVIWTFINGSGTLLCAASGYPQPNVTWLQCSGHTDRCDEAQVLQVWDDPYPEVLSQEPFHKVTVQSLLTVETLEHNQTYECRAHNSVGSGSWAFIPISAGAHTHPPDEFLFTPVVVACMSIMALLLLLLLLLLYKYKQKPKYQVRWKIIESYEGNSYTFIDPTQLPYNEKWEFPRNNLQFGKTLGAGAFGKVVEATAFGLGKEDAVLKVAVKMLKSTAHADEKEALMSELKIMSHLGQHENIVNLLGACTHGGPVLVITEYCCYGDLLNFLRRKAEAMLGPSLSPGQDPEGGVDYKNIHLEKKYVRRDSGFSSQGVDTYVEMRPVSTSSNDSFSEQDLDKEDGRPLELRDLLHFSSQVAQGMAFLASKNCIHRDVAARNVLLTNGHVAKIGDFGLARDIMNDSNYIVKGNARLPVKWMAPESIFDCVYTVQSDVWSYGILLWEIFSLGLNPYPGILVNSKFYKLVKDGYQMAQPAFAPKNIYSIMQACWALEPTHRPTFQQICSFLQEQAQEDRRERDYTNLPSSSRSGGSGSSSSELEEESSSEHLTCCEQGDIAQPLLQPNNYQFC

[9] = molecular target: Tyrosine-protein kinase Fyn (Homo sapiens) (UniProt P06241); assay: Inhibition of FYN (unknown origin) at 1 uM by mobility shift microfluidics platform based assay relative to control
[10] = molecular target: Inhibitor of nuclear factor kappa-B kinase subunit beta (Homo sapiens) (UniProt O14920); assay: Inhibition of IKK-beta (unknown origin) at 1 uM by mobility shift microfluidics platform based assay relative to control
Sequence of Inhibitor of nuclear factor kappa-B kinase subunit beta (Homo sapiens) (O14920 whole entry): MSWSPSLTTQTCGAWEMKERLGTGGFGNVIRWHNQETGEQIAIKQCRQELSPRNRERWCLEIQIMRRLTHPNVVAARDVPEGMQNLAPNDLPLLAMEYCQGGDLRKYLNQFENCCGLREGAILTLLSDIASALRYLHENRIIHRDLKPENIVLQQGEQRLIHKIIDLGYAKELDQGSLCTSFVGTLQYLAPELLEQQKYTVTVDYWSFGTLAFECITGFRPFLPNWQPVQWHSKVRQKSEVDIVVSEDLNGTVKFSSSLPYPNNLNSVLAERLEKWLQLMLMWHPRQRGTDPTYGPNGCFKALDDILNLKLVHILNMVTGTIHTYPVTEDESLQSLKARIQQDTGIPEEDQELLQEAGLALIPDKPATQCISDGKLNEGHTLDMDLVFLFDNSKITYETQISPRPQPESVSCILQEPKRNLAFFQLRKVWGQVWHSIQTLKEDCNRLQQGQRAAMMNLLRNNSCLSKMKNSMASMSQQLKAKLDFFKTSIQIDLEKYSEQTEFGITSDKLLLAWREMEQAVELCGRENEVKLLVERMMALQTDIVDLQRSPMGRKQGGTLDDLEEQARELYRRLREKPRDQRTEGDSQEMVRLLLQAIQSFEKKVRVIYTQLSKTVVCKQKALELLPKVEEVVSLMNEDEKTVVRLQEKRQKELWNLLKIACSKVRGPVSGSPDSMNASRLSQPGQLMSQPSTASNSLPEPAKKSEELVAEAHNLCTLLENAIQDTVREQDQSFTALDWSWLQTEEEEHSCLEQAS

[11] = molecular target: Mitogen-activated protein kinase 10 (Homo sapiens) (UniProt P53779); assay: Inhibition of JNK3 (unknown origin) at 1 uM by mobility shift microfluidics platform based assay relative to control
[12] = molecular target: Serine/threonine-protein kinase LATS1 (Homo sapiens) (UniProt O95835); assay: Inhibition of LATS1 (unknown origin) at 1 uM by mobility shift microfluidics platform based assay relative to control
[13] = molecular target: MAP kinase-activated protein kinase 2 (Homo sapiens) (UniProt P49137); assay: Inhibition of MAPKAPK2 (unknown origin) at 1 uM by mobility shift microfluidics platform based assay relative to control
[14] = molecular target: MAP/microtubule affinity-regulating kinase 3 (Homo sapiens) (UniProt P27448); assay: Inhibition of MARK3 (unknown origin) at 1 uM by mobility shift microfluidics platform based assay relative to control
Sequence of MAP/microtubule affinity-regulating kinase 3 (Homo sapiens) (P27448 whole entry, looked up): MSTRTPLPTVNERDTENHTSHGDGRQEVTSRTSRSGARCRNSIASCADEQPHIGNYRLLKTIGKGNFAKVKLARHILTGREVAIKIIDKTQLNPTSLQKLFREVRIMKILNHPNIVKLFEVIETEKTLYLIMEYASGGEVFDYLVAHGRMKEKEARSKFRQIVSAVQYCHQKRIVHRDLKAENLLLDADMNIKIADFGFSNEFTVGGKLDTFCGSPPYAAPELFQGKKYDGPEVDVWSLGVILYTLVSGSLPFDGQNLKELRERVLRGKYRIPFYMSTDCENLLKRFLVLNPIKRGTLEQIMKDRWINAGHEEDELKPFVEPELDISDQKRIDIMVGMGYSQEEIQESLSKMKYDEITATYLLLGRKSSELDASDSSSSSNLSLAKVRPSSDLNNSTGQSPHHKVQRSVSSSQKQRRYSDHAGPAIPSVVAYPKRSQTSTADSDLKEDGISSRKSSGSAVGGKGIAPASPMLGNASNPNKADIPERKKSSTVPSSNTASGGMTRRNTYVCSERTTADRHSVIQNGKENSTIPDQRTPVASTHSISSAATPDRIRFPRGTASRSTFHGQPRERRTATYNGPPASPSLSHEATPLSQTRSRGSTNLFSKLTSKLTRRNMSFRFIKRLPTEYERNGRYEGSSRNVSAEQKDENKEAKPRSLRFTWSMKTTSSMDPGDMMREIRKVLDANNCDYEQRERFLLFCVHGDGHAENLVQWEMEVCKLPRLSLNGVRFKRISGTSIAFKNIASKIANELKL

[15] = molecular target: MAP kinase-interacting serine/threonine-protein kinase 1 (Homo sapiens) (UniProt Q9BUB5); assay: Inhibition of MKNK1 (unknown origin) at 1 uM by mobility shift microfluidics platform based assay relative to control
[16] = molecular target: Ribosomal protein S6 kinase alpha-4 (Homo sapiens) (UniProt O75676); assay: Inhibition of MSK2 (unknown origin) at 1 uM by mobility shift microfluidics platform based assay relative to control
Sequence of Ribosomal protein S6 kinase alpha-4 (Homo sapiens) (O75676 whole entry, looked up): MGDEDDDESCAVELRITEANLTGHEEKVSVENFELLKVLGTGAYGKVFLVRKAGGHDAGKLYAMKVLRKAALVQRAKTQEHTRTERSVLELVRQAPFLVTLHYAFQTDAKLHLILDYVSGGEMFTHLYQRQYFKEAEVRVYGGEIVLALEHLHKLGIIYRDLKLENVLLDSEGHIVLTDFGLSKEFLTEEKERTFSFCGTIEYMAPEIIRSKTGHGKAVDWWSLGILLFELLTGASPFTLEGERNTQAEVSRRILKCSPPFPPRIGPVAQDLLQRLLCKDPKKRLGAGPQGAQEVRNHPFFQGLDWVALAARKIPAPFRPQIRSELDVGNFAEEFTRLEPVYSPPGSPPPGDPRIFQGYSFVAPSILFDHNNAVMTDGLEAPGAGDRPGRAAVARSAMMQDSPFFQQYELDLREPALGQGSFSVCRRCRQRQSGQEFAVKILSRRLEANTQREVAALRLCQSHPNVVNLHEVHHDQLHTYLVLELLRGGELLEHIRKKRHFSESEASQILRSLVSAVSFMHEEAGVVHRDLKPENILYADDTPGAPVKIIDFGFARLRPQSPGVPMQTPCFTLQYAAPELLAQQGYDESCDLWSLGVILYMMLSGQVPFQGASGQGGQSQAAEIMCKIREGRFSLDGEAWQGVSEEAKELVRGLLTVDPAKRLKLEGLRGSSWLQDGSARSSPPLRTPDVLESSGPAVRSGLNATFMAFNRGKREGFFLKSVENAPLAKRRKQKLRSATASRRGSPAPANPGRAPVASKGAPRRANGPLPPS

[17] = molecular target: Serine/threonine-protein kinase Nek6 (Homo sapiens) (UniProt Q9HC98); assay: Inhibition of NEK6 (unknown origin) at 1 uM by mobility shift microfluidics platform based assay relative to control
[18] = molecular target: Mitogen-activated protein kinase 13 (Homo sapiens) (UniProt O15264); assay: Inhibition of P38-delta (unknown origin) at 1 uM by mobility shift microfluidics platform based assay relative to control
[19] = molecular target: Serine/threonine-protein kinase PAK 6 (Homo sapiens) (UniProt Q9NQU5); assay: Inhibition of PAK6 (unknown origin) at 1 uM by mobility shift microfluidics platform based assay relative to control
[20] = molecular target: Serine/threonine-protein kinase MARK2 (Homo sapiens) (UniProt Q7KZI7); assay: Inhibition of PAR-1B-alpha (unknown origin) at 1 uM by mobility shift microfluidics platform based assay relative to control
Sequence of Serine/threonine-protein kinase MARK2 (Homo sapiens) (Q7KZI7 whole entry): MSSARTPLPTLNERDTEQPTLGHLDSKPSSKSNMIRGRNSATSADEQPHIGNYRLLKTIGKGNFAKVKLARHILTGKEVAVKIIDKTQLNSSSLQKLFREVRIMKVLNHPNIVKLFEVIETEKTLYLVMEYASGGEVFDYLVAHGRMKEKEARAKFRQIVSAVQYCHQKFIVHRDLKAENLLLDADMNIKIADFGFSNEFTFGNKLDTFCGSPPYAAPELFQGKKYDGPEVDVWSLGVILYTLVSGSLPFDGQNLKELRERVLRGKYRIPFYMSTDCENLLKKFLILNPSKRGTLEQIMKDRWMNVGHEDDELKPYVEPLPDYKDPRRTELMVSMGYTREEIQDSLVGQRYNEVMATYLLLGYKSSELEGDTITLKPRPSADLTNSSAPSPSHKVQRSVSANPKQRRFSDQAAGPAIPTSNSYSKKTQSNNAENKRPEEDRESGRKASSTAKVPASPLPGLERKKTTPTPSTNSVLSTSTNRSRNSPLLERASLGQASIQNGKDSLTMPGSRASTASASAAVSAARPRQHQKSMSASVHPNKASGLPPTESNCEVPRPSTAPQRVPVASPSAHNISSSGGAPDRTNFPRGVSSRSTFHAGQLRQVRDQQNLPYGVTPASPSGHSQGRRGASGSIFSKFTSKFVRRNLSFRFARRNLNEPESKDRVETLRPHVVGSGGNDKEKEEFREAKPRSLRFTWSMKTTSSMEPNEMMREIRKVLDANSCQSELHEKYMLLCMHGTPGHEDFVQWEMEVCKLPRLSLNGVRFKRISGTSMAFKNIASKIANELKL

[21] = molecular target: Eukaryotic translation initiation factor 2-alpha kinase 3 (Homo sapiens) (UniProt Q9NZJ5); assay: Inhibition of PERK (unknown origin) at 1 uM by mobility shift microfluidics platform based assay relative to control
[22] = molecular target: Phosphatidylinositol 4,5-bisphosphate 3-kinase catalytic subunit beta isoform (Homo sapiens) (UniProt P42338); assay: Inhibition of PI3K-beta (unknown origin) at 1 uM by mobility shift microfluidics platform based assay relative to control
[23] = molecular target: Serine/threonine-protein kinase pim-3 (Homo sapiens) (UniProt Q86V86); assay: Inhibition of PIM3 (unknown origin) at 1 uM by mobility shift microfluidics platform based assay relative to control
[24] = molecular target: cAMP-dependent protein kinase catalytic subunit alpha (Homo sapiens) (UniProt P17612); assay: Inhibition of PRKACA (unknown origin) at 1 uM by mobility shift microfluidics platform based assay relative to control
[25] = molecular target: Serine/threonine-protein kinase D3 (Homo sapiens) (UniProt O94806); assay: Inhibition of PRKD3 (unknown origin) at 1 uM by mobility shift microfluidics platform based assay relative to control
[26] = molecular target: cAMP-dependent protein kinase catalytic subunit PRKX (Homo sapiens) (UniProt P51817); assay: Inhibition of PRKX (unknown origin) at 1 uM by mobility shift microfluidics platform based assay relative to control
[27] = molecular target: Rho-associated protein kinase 2 (Homo sapiens) (UniProt O75116); assay: Inhibition of ROCK2 (unknown origin) at 1 uM by mobility shift microfluidics platform based assay relative to control
[28] = molecular target: Ribosomal protein S6 kinase alpha-2 (Homo sapiens) (UniProt Q15349); assay: Inhibition of RSK3 (unknown origin) at 1 uM by mobility shift microfluidics platform based assay relative to control
[29] = molecular target: Serine/threonine-protein kinase SIK1 (Homo sapiens) (UniProt P57059); assay: Inhibition of SIK (unknown origin) at 1 uM by mobility shift microfluidics platform based assay relative to control
[30] = molecular target: Proto-oncogene tyrosine-protein kinase Src (Homo sapiens) (UniProt P12931); assay: Inhibition of SRC (unknown origin) at 1 uM by mobility shift microfluidics platform based assay relative to control
[31] = molecular target: SRSF protein kinase 1 (Homo sapiens) (UniProt Q96SB4); assay: Inhibition of SRPK1 (unknown origin) at 1 uM by mobility shift microfluidics platform based assay relative to control
[32] = molecular target: High affinity nerve growth factor receptor (Homo sapiens) (UniProt P04629); assay: Inhibition of TRKA (unknown origin) at 1 uM by mobility shift microfluidics platform based assay relative to control
[33] = Apparent permeability from basolateral to apical side in human Caco2 cells in absence of P-gp inhibitor by LC-MS/MS analysis; assay type: ADME, cell-based; details: Caco-2
How it was run: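 Caco-2 monolayer permeability, measured apical-to-basolateral and basolateral-to-apical. Compound concentrations were quantified by LC-MS/MS, and apparent permeability coefficients (Papp, cm/s) were calculated from them.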

| inhibition [1] [%] | inhibition [2] [%] | inhibition [3] [%] | inhibition [4] [%] | inhibition [5] [%] | inhibition [6] [%] | inhibition [7] [%] | inhibition [8] [%] | inhibition [9] [%] | inhibition [10] [%] | inhibition [11] [%] | inhibition [12] [%] | inhibition [13] [%] | inhibition [14] [%] | inhibition [15] [%] | inhibition [16] [%] | inhibition [17] [%] | inhibition [18] [%] | inhibition [19] [%] | inhibition [20] [%] | SMILES | also measured |
| --- | --- | --- | --- | --- | --- | --- | --- | --- | --- | --- | --- | --- | --- | --- | --- | --- | --- | --- | --- | --- | --- |
| 5 | 6 | 101 | 97 | 12 | 91 | 34 | 87 | 85 | 2 | 5 | 3 | 5 | 1 | 2 | 5 | -5 | 2 | 3 | 0 | CC(C)n1nc(C#Cc2cccc3cc(-c4cccc(C(F)(F)F)c4)ncc23)c2c(N)ncnc21 | inhibition [21]: 0%; inhibition [22]: -5%; inhibition [23]: 1%; inhibition [24]: 4%; inhibition [25]: 1%; inhibition [26]: -4%; inhibition [27]: 4%; inhibition [28]: 2%; inhibition [29]: 7%; inhibition [30]: 80%; inhibition [31]: 2%; inhibition [32]: 2%; Papp B→A [33]: 2.6 ×10⁻⁶ cm/s |
| 71 | 11 | 118 | 100 | 40 | 98 | 52 | 99 | 101 | 22 | -8 | -4 | -1 | -1 | 0 | 3 | 0 | 0 | -1 | 0 | CC(C)n1nc(C#Cc2cccc(NC(=O)c3cccc(C(F)(F)F)c3)c2)c2c(N)ncnc21 | inhibition [21]: 29%; inhibition [22]: 1%; inhibition [23]: 0%; inhibition [24]: 2%; inhibition [25]: -1%; inhibition [26]: 2%; inhibition [27]: 18%; inhibition [28]: 10%; inhibition [29]: 43%; inhibition [30]: 100%; inhibition [31]: 1%; inhibition [32]: 22%; Papp B→A [33]: 1 ×10⁻⁶ cm/s |
